“And” between values parts separate entries of the source, which are not always exact repeats. Equal values may be shown once. Each block holds one compound with its values, some of them ahead of it.
Legend:
[1] = system: Brain; experiment: Biodistribution in brain of NMRI mouse at 185 KBq, iv after 4 hrs; format: ADME, organism-based; conditions: in vivo
[2] = system: Liver; experiment: Biodistribution in liver of NMRI muse at 185 KBq, iv after 4 hrs; format: ADME, organism-based; conditions: mouse, in vivo
[3] = Biodistribution in spleen + pancreas of NMRI mouse at 185 KBq, iv after 30 mins; format: ADME, organism-based; conditions: in vivo, 0.5 h
[4] = system: Liver; experiment: Biodistribution in liver of NMRI mouse at 185 KBq, iv after 24 hrs; format: ADME, organism-based; conditions: in vivo
[5] = Biodistribution in carcass of NMRI mouse at 185 KBq, iv after 24 hrs; format: ADME, organism-based; conditions: in vivo
[6] = Partition coefficient, log P of the compound; format: physicochemical; conditions: octanol/water
Outline: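 Octanol/buffer partitioning against 0.025 M phosphate buffer, pH 7.4; log P reported as mean ± deviation of n = 6 determinations.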

[7] = system: Blood; experiment: Biodistribution in blood of NMRI mouse at 185 KBq, iv after 4 hrs; format: ADME, organism-based; conditions: in vivo
[8] = system: Kidney; experiment: Biodistribution in kidney of NMRI mouse at 185 KBq, iv after 24 hrs; format: ADME, organism-based; conditions: in vivo
[9] = system: Lung; experiment: Biodistribution in lung of NMRI mouse at 185 KBq, iv after 24 hrs; format: ADME, organism-based; conditions: in vivo
[10] = system: Kidney; experiment: Biodistribution in kidney of NMRI mouse at 185 KBq, iv after 30 mins; format: ADME, organism-based; conditions: in vivo, 0.5 h
[11] = Biodistribution in intestine + faeces of NMRI mouse at 185 KBq, iv after 24 hrs; format: ADME, organism-based; conditions: in vivo
[12] = Biodistribution in carcass of NMRI mouse at 185 KBq, iv after 4 hrs; format: ADME, organism-based; conditions: in vivo
[13] = system: Brain; experiment: Biodistribution in brain of NMRI mouse at 185 KBq, iv after 24 hrs; format: ADME, organism-based; conditions: in vivo
[14] = system: Urinary bladder; experiment: Biodistribution in bladder of NMRI mouse at 185 KBq, iv after 4 hrs; format: ADME, organism-based; conditions: in vivo
[15] = system: Liver; experiment: Biodistribution in liver of NMRI mouse at 185 KBq, iv after 30 mins; format: ADME, organism-based; conditions: in vivo, 0.5 h
[16] = system: Urinary bladder; experiment: Biodistribution in bladder of NMRI mouse at 185 KBq, iv after 30 mins; format: ADME, organism-based; conditions: in vivo, 0.5 h
[17] = system: Brain; experiment: Biodistribution in brain of NMRI mouse at 185 KBq, iv after 30 mins; format: ADME, organism-based; conditions: in vivo, 0.5 h
[18] = system: Urinary bladder; experiment: Biodistribution in bladder of NMRI mouse at 185 KBq, iv after 24 hrs; format: ADME, organism-based; conditions: in vivo
[19] = system: Kidney; experiment: Biodistribution in kidney of NMRI mouse at 185 KBq, iv after 4 hrs; format: ADME, organism-based; conditions: in vivo
[20] = Biodistribution in spleen + pancreas of NMRI mouse at 185 KBq, iv after 24 hrs; format: ADME, organism-based; conditions: in vivo
[21] = system: Blood; experiment: Biodistribution in blood of NMRI mouse at 185 KBq, iv after 30 mins; format: ADME, organism-based; conditions: in vivo, 0.5 h
[22] = system: Blood; experiment: Biodistribution in blood of NMRI mouse at 185 KBq, iv after 24 hrs; format: ADME, organism-based; conditions: in vivo
[23] = Biodistribution in carcass of NMRI mouse at 185 KBq, iv after 30 mins; format: ADME, organism-based; conditions: in vivo, 0.5 h
[24] = Biodistribution in intestine + faeces of NMRI mouse at 185 KBq, iv after 4 hrs; format: ADME, organism-based; conditions: in vivo
[25] = Biodistribution in intestine + faeces of NMRI mouse at 185 KBq, iv after 30 mins; format: ADME, organism-based; conditions: in vivo, 0.5 h

Drug uptake [1]: 0 %ID
Drug uptake [2]: 22.4 %ID and 13.2 % ID/g
Drug uptake [3]: 1.3 %ID and 3.9 % ID/g
Drug uptake [4]: 4.7 %ID and 2.7 % ID/g
Drug uptake [5]: 2.8 %ID
logP [6]: 1.47
Drug uptake [7]: 1.6 %ID and 0.6 % ID/g
Drug uptake [8]: 1 %ID and 1.9 % ID/g
Drug uptake [9]: 0.1 %ID and 0.2 % ID/g
Drug uptake [10]: 2.9 %ID and 4.4 % ID/g
Drug uptake [11]: 69.4 %ID
Drug uptake [12]: 10.3 %ID
Drug uptake [13]: 0 %ID
Drug uptake [14]: 7.1 %ID
Drug uptake [15]: 64.4 %ID and 33.7 % ID/g
Drug uptake [16]: 0.3 %ID
Drug uptake [17]: 0 %ID
Drug uptake [18]: 21.1 %ID
Drug uptake [19]: 2.6 %ID and 4.8 % ID/g
Drug uptake [20]: 0.2 %ID and 0.5 % ID/g
Drug uptake [21]: 3.3 %ID and 1.3 % ID/g
Drug uptake [22]: 0.1 %ID
Drug uptake [23]: 13.2 %ID
Drug uptake [24]: 50.5 %ID
Drug uptake [25]: 13.2 %ID
SMILES: Cc1cc(O)c2c(=O)c3c(O)cc(O)c4c5c(O)c([123I])c(O)c6c(=O)c7c(O)cc(C(=O)O)c8c1c2c(c34)c(c78)c65

Drug uptake [7]: 28.2 % ID/g
SMILES: Cc1cc(O)c2c(=O)c3c(O)cc(O)c4c5c(O)c([123I])c(O)c6c(=O)c7c(O)cc(C)c8c1c2c(c34)c(c78)c65

From ChEMBL document CHEMBL1145371, “Synthesis and preliminary evaluation of mono-[123I]iodohypericin monocarboxylic acid as a necrosis avid imaging agent” (Bioorg Med Chem Lett, 2007)
